Source: PMC10979060 (Heliyon, 2024)
Where two headings read alike, the source gives them in different places. No end group written: not given here.

What was measured:
ACE [1] = conditions: cited from earlier work
ACE [2] = experiment: ACE-inhibitory kinetics; type: biochemical
How it was run: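 Reciprocal velocity was plotted against reciprocal HHL concentration (Lineweaver–Burk). Vmax came from the Y-axis intercept and Km from the X-axis intercept. The inhibition mode was assigned from the plot pattern. Runs were in triplicate.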

## MEGAQEAQGD
ACE [1]; peptide from sea cucumber, ref [38]
  IC50: 4.5 µM

## KKCHFWPFPW [KKCHFWPFPW]
ACE [2]; Lineweaver–Burk, HHL 0.5, 1, 2 mM, peptide 0, 17.63, 35.26, 70.52, 105.78, 141.04, 176.3 μM, triplicate
  inhibition mode: competitive inhibition
ACE [2]; Lineweaver–Burk, HHL 0.5, 1, 2 mM, peptide added vs control, triplicate
  Km values: higher than that of the control
ACE [2]; according to the Lineweaver–Burk plot
  inhibitor class (substrate-type, prodrug-type or true inhibitor): true inhibitor

## Tyr-Arg-Pro-Tyr
ACE [1]; peptide from bonito, ref [37]
  IC50: 320 µM

## Val-Lys-Pro
ACE [1]; peptide from freshwater clam, ref [39]
  IC50: 3.7 µM
